One block for each compound: values may come before it. Calls of active or inactive are those of the source. The rule behind the calls is not given here.
Assays:
NCI-H460 = experiment: Cytotoxicity against human NCI-H460 cells assessed as cell growth at 10^-4 M after 48 hrs by sulforhodamine B assay relative to control; format: functional; conditions: NCI-H460, 48 h, read-out: Activity
Summary of the method: (§1)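 Cells were inoculated and preincubated 24–48 h, then exposed to a single dose of 10^-4 M for 48 h. SRB protein staining was the endpoint, and growth percent was calculated versus untreated controls.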

MCF7 [1] = experiment: Cytotoxicity against human MCF7 cells assessed as cell growth at 10^-4 M after 48 hrs by sulforhodamine B assay relative to control; format: functional; conditions: MCF7, 48 h, read-out: Activity; summary of the method: as §1
[2] = Cytotoxicity against human SF268 cells assessed as cell growth at 10^-4 M after 48 hrs by sulforhodamine B assay relative to control; format: functional; conditions: SF-268, 48 h, read-out: Activity; summary of the method: as §1
[3] = Antioxidant activity assessed as inhibition of superoxide anion generation measured for 3 mins by nitro blue tetrazolium assay; format: physicochemical; conditions: for Emax: 0.05 h
Summary of the method: (§2)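 Cell-free superoxide generated by xanthine (1 mM) and xanthine oxidase (0.11 U/mL), with NBT (50 µM) as detector. Compounds in DMSO were tested up to 10 µM, with DMSO held at 0.1%. NBT reduction rate (dA560/dt) was read spectrophotometrically over 3 min from the linear part.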

HFL1 [4] = experiment: Antifibrotic activity in HFL1 cells assessed as reduction in maximum rate of cell proliferation after 150 hrs by xCelligence analysis; format: functional, cell-based; conditions: Homo sapiens
Summary of the method: (§3)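 HFL-1 cells were seeded at 20,000/well and monitored by real-time impedance (xCelligence). Compound or DMSO vehicle was added at ~30 h, once attachment was maximal, and cells were followed for another 150 h. P150 was taken as the signal difference between 30 h and 180 h; Pdot was the maximum slope of the curve.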

HFL1 [5] = experiment: Antifibrotic activity in HFL1 cells assessed as inhibition of cell viability after 48 hrs by sulforhodamine B assay; format: functional, cell-based; conditions: Homo sapiens, HFL1, 48 h
Summary of the method: (§4)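 HFL-1 human fetal lung fibroblasts (DMEM, 10% FCS, passages 14–18) seeded at 8000 cells/well, attached overnight, then exposed to a range of concentrations for 48 h in triplicate. Cells were fixed with TCA and stained with 0.4% SRB, bound dye was solubilized in Tris, and OD was read at 570 nm relative to control.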

HFL1 [6] = experiment: Antifibrotic activity in HFL1 cells assessed as inhibition of cell viability at >1 uM after 48 hrs by sulforhodamine B assay relative to control; format: functional; conditions: Homo sapiens, HFL1, 48 h; summary of the method: as §4
HFL1 [7] = experiment: Antifibrotic activity in HFL1 cells assessed as reduction in cell proliferation after 150 hrs by xCelligence analysis; conditions: Homo sapiens
[8] = Antioxidant activity assessed as inhibition of superoxide anion generation upto 10 uM measured for 3 mins by nitro blue tetrazolium assay; format: physicochemical; conditions: 0.05 h; summary of the method: as §2
[9] = Cytotoxicity against human NCI60 cells assessed as cell growth at 10^-5 M after 48 hrs by sulforhodamine B assay relative to control; format: functional; conditions: NCI60, 48 h, read-out: Activity
Summary of the method: (§5)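 NCI ~60 human tumor cell line one-dose screen covering nine cancer types. Cells were preincubated 24–48 h, then exposed to compound at 10^-5 M for 48 h. SRB protein staining was the endpoint, and growth percent was calculated versus untreated control cells.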

[10] = Cytotoxicity against human RPMI8226 cells assessed as cell growth at 10^-5 M after 48 hrs by sulforhodamine B assay relative to control; format: functional; conditions: RPMI-8226, 48 h, read-out: Activity; summary of the method: as §5
NCI-H522 = experiment: Cytotoxicity against human NCI-H522 cells assessed as cell growth at 10^-5 M after 48 hrs by sulforhodamine B assay relative to control; format: functional; conditions: NCI-H522, 48 h, read-out: Activity; summary of the method: as §5
[11] = Cytotoxicity against human UO31 cells assessed as cell growth at 10^-5 M after 48 hrs by sulforhodamine B assay relative to control; format: functional; conditions: UO-31, 48 h, read-out: Activity; summary of the method: as §5
HFL1 [12] = experiment: Antifibrotic activity in HFL1 cells assessed as reduction in cell proliferation at 0.1 to 1 uM after 150 hrs by xCelligence analysis; format: functional, cell-based; conditions: Homo sapiens; summary of the method: as §3
[13] = Growth inhibition of human NCI60 cells after 48 hrs by sulforhodamine B assay; format: functional; conditions: NCI60, 48 h; for CC50: read-out: pLC50 (the source's name) (converted); for TGI: read-out: pTGI (converted)
Summary of the method: (§6)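 NCI ~60-cell-line panel with five 10-fold dilutions (10^-4 to 10^-8 M) and 48 h continuous exposure, using an SRB endpoint. Percentage growth was derived from time-zero, control and treated absorbances. Values are expressed as > or < when outside the tested range.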

[14] = Growth inhibition of human HOP62 cells after 48 hrs by sulforhodamine B assay; format: functional; conditions: HOP-62, 48 h
Summary of the method: (§7)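 NCI ~60-cell-line panel with five 10-fold dilutions (10^-4 to 10^-8 M) and 48 h continuous exposure, using an SRB endpoint. Percentage growth was derived from time-zero, control and treated absorbances. […] Values are expressed as > or < when outside the tested range.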

[15] = Growth inhibition of human HOP92 cells after 48 hrs by sulforhodamine B assay; format: functional; conditions: HOP-92, 48 h; summary of the method: as §7
[16] = Growth inhibition of human HCT116 cells after 48 hrs by sulforhodamine B assay; format: functional; conditions: HCT-116, 48 h; for CC50: read-out: LC50 (the source's name); summary of the method: as §6
U-251 = experiment: Growth inhibition of human U251 cells after 48 hrs by sulforhodamine B assay; format: functional; conditions: U-251, 48 h; summary of the method: as §7
MDA-MB-231 = experiment: Growth inhibition of human MDA-MB-231 cells after 48 hrs by sulforhodamine B assay; format: functional; conditions: MDA-MB-231, 48 h; summary of the method: as §7
MDA-MB-435 = experiment: Growth inhibition of human MDA-MB-435 cells after 48 hrs by sulforhodamine B assay; format: functional; conditions: MDA-MB-435, 48 h; summary of the method: as §7
[17] = Growth inhibition of human OVCAR3 cells after 48 hrs by sulforhodamine B assay; format: functional; conditions: OVCAR-3, 48 h; summary of the method: as §7
MCF7 [18] = experiment: Growth inhibition of human MCF7 cells after 48 hrs by sulforhodamine B assay; format: functional; conditions: MCF7, 48 h; summary of the method: as §7
[19] = Growth inhibition of human RPMI8226 cells after 48 hrs by sulforhodamine B assay; format: functional; conditions: RPMI-8226, 48 h; summary of the method: as §7
SR = experiment: Growth inhibition of human SR cells after 48 hrs by sulforhodamine B assay; format: functional
Summary of the method: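 NCI 60-cell-line panel, five-dose screen: cells inoculated and preincubated 24-48 h, then exposed continuously for 48 h to five 10-fold dilutions from 10^-4 to 10^-8 M. Protein measured by SRB staining at time zero, in untreated control and in treated wells.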

KM12 = experiment: Growth inhibition of human KM12 cells after 48 hrs by sulforhodamine B assay; format: functional; conditions: KM12, 48 h; summary of the method: as §7
[20] = Growth inhibition of human SW620 cells after 48 hrs by sulforhodamine B assay; format: functional; conditions: SW-620, 48 h; summary of the method: as §7
[21] = read-out: LC50 (the source's name)

Structure (SMILES): O=C1N=C(Nc2ccc(O)cc2)S/C1=C1\C(=O)Nc2ccccc21
- growth at 100 µM (NCI-H460): 96%
- growth at 100 µM (MCF7 [1]): 108%
- growth at 100 µM [2]: 118%

- IC50 [3]: 3.4 µM
- Emax [3]: 55%
Structure (SMILES): CC(=C/c1ccccc1)/C=C1\SC(N(C)c2ccc(O)cc2)=NC1=O
- Activity (HFL1 [4]): Dose-dependent effect
- IC50 (HFL1 [5]): 0.01 µM
- Emax (HFL1 [6]): 34%
- Activity (HFL1 [7]): Dose-dependent effect

- inhibition (INH) [8]: Not Active
Structure (SMILES): Cc1ccc(=O)n(-c2ccccc2)c1 [PIRFENIDONE]
- IC50 (HFL1 [5]): 0.71 µM
- Emax (HFL1 [6]): 78.5%
- growth at 10 µM [9]: 96.3%
- growth at 10 µM [10]: 76%
- growth at 10 µM (NCI-H522): 79.8%
- growth at 10 µM [11]: 76.9%
- Activity (HFL1 [7]): Dose-dependent effect

- IC50 [3]: 1.96 µM
- Emax [3]: 35.8%
Structure (SMILES): CC1S/C(=N/N=C/c2cccnc2)NC1=O (racemic)
- IC50 (HFL1 [5]): 0.83 µM
- Emax (HFL1 [6]): 84.6%

- IC50 [3]: 1.32 µM
- Emax [3]: 86.5%
Structure (SMILES): C=CCN1C(=O)/C(=C2/C(=O)Nc3ccccc32)S/C1=N\c1nccs1
- Activity (HFL1 [12]): Active
- IC50 (HFL1 [5]): 0.09 µM
- Emax (HFL1 [6]): 65.9%
- growth at 100 µM (NCI-H460): 49%
- growth at 100 µM (MCF7 [1]): 76%
- growth at 100 µM [2]: 82%

- inhibition (INH) [8]: Not Active
Structure (SMILES): COc1ccccc1NC(=O)CSc1nnc(/N=C2\NC(=O)CS2)s1
- Activity (HFL1 [12]): Active
- IC50 (HFL1 [5]): 0.4 µM
- Emax (HFL1 [6]): 75%

Structure (SMILES): NS(=O)(=O)c1ccc(NC2=NC(=O)C(CC(=O)Nc3ccc(Br)cc3)S2)cc1 (racemic)
- growth at 100 µM (NCI-H460): 88%
- growth at 100 µM (MCF7 [1]): 24%
- growth at 100 µM [2]: 45%
- GI50 [13]: 58.9 µM
- CC50 [13]: 97.7 µM
- TGI [13]: 89.1 µM
- GI50 [14]: 15.6 µM
- TGI [14]: 31.7 µM
- CC50 [14, 21]: 64.3 µM
- GI50 [15]: 24.3 µM
- TGI [15]: 58.3 µM
- CC50 [15, 21]: > 100 µM
- GI50 [16]: 21.8 µM
- TGI [16]: 43.5 µM
- CC50 [16]: 86.7 µM
- GI50 (U-251): 20.7 µM
- LC50 (concentration killing 50% of cells) (U-251): 94.3 µM
- TGI (U-251): 44.2 µM
- GI50 (MDA-MB-231): 18.5 µM
- TGI (MDA-MB-231): 38.2 µM
- CC50 (MDA-MB-231; [21]): 78.6 µM

Structure (SMILES): O=C1N=C(Nc2ccc(O)cc2)S/C1=C\c1ccc(Cl)cc1
- IC50 (HFL1 [5]): 0.02 µM
- Emax (HFL1 [6]): 46.1%
- Activity (HFL1 [7]): Dose-dependent effect

Structure (SMILES): O=C1N=C(Nc2ccc(O)cc2)S/C1=C\c1ccccc1
- GI50 (MDA-MB-435): 0.21 µM
- TGI (MDA-MB-435): 0.92 µM
- CC50 (MDA-MB-435; [21]): > 100 µM
- GI50 [17]: 0.71 µM
- TGI [17]: > 100 µM
- CC50 [17, 21]: > 100 µM
- GI50 (MCF7 [18]): 0.25 µM
- TGI (MCF7 [18]): > 100 µM
- CC50 (MCF7 [18]; [21]): > 100 µM
- IC50 (HFL1 [5]): 0.09 µM
- Emax (HFL1 [6]): 23.8%
- GI50 [13]: 12.9 µM
- CC50 [13]: 100 µM
- TGI [13]: 89.1 µM
- GI50 [16]: 0.32 µM
- TGI [16]: > 100 µM
- CC50 [16]: > 100 µM
- GI50 (U-251): 0.68 µM
- LC50 (concentration killing 50% of cells) (U-251): > 100 µM
- TGI (U-251): > 100 µM
- GI50 [19]: 0.6 µM
- TGI [19]: > 100 µM
- CC50 [19, 21]: > 100 µM
- GI50 (SR): 0.09 µM
- CC50 (SR; [21]): > 100 µM
- GI50 (KM12): 0.87 µM
- TGI (KM12): > 100 µM
- CC50 (KM12; [21]): > 100 µM
- GI50 [20]: 0.47 µM
- TGI [20]: > 100 µM
- CC50 [20, 21]: > 100 µM

Structure (SMILES): O=C1N=C(Nc2ccc(O)cc2)S/C1=C\C=C/c1ccccc1
- growth at 100 µM (NCI-H460): 140%
- growth at 100 µM (MCF7 [1]): 124%
- growth at 100 µM [2]: 103%

Structure (SMILES): Cc1cc(O)c(C(C)C)cc1NC1=NC(=O)S/C1=C\c1ccc(Cl)cc1
- IC50 (HFL1 [5]): 0.03 µM
- Emax (HFL1 [6]): 75.5%

Structure (SMILES): O=C1CS/C(=N/N=C/c2cccnc2)N1
- IC50 (HFL1 [5]): 0.81 µM
- Emax (HFL1 [6]): 92.1%

Structure (SMILES): O=C1N=C(Nc2nccs2)S/C1=C1\C(=O)Nc2ccc(Br)cc21
- IC50 [3]: 0.38 µM
- Emax [3]: 67.4%
- GI50 [13]: 95.5 µM
- CC50 [13]: 100 µM
- TGI [13]: 100 µM

From ChEMBL document CHEMBL3779799, “Antifibrotic and anticancer action of 5-ene amino/iminothiazolidinones” (Eur J Med Chem, 2016)
